Hits are enriched below; roughly 1.2% of the tested compounds scored in any of these assays.
IDE cell activ – human IDE activators in live cells, primary screen, fluorescence polarization, HEK cells, FAbeta-B substrate; activation, % at 5.96 µM; FAbeta-B cleavage; 0% vehicle, 100% cell-free pure enzyme wells; Insulin-degrading enzyme (Homo sapiens), P14735; 340,000 compounds, 0.073% hits;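 active = activation above the mean of all tested compounds plus 3 SD, set per screening campaign, cut at about 17% in these data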
ASAP1 GAP inh – inhibitors of human ASAP1 ArfGAP activity, primary screen, biochemical, fluorescence polarization | Arf-GAP with SH3 domain, ANK repeat and PH domain-containing protein 1 (Homo sapiens), … | ASAP1-stimulated ARF1 GTP hydrolysis, GDP FP detection | inhibition, % at 16.5 µM | 360,000 compounds, 0.19% hits | AID 624377, 2012; in the data active = inhibition above about 25%;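 note: 0% = vehicle with enzyme and substrate and 100% = no enzyme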
IDE cell inh – human IDE inhibitors in live cells, primary screen, fluorescence polarization, HEK cells, FAbetaB substrate. Insulin-degrading enzyme (Homo sapiens), P14735. FAbetaB cleavage. inhibition, % at 5.59 µM. 320,000 compounds, 0.41% hits;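 active = percent inhibition above the average of all tested compounds plus 3 SD, set per screening campaign, cut at about 16% in these data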;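 note: IDE supplied by intact live HEK cells; FP after avidin binding of uncleaved biotin substrate so inhibition keeps polarization high; 0% = DMSO wells and 100% = 60 µM reference IDE inhibitor Ii1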
PREPL inhibitor – PREPL enzyme inhibitors, primary screen, biochemical, fluorescence polarization | recombinant PREPL, fluorescence polarization activity-based probe | inhibition, % at 5.96 µM | 320,000 compounds, 0.68% hits | AID 2751, 2010; in the data active = inhibition above about 43%;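 note: 0% = enzyme with DMSO and 100% = wells lacking enzyme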
ARFGAP1 inh – inhibitors of rat ARFGAP1 GAP activity, primary screen, biochemical, fluorescence polarization, GDP tracer; AID 651572, 2012; ADP-ribosylation factor GTPase-activating protein 1 (Rattus norvegicus), Q62848; Arfgap1-stimulated ARF1 GTP hydrolysis, GDP FP detection; inhibition, % at 16.5 µM; 360,000 compounds, 0.26% hits;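 active = inhibition above a per-plate limit, mean inhibition of low control wells plus 3 SD, cut at about 25% in these data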;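 note: 0% = DMSO wells with enzyme and 100% = wells lacking Arfgap1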
Target sequence (Q62848 1-136 limits assumed): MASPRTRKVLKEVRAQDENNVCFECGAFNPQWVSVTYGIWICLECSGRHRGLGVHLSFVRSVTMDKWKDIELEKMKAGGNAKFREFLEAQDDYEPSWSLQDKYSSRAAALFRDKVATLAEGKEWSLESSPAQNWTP
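Material: rat Arfgap1 GAP domain (His6, aa 1-136), purified enzyme. Also added: human ARF1(Δ1-17)-GTP substrate. Compound dosing: 16.5 µM single point, 1.26% DMSO. Timing: enzyme reaction 120 min at 25 °C after 20 min preincubation. Signal: GDP detection by fluorescence polarization. Read-out basis: percent inhibition of GAP-stimulated GDP formation, scaled between DMSO and no-Arfgap1 medians.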
Active calls of the source: *.

How did Cc1ccc(NC(=O)C2C3C=CC4(CN(Cc5cccnc5)C(=O)C24)O3)cc1 (configuration not stated) do in these assays?
IDE cell activ: 18.4*; ASAP1 GAP inh: 3.7; IDE cell inh: 7.7; PREPL inhibitor: 13.6; ARFGAP1 inh: 3.9

What do the screens show for `Fc1ccc(COc2ccccc2CNCc2ccncc2)cc1`?
IDE cell activ: -13.7; ASAP1 GAP inh: -3.7; IDE cell inh: 17.4*; PREPL inhibitor: -28.4; ARFGAP1 inh: -3.4

Results for Cc1ccc(-c2nnc(Nc3ccc4c(c3)OCO4)c3ccccc23)cc1S(=O)(=O)NC(C)C ?
IDE cell activ: -0.9; ASAP1 GAP inh: 4.7; IDE cell inh: 1.6; PREPL inhibitor: 50.0*; ARFGAP1 inh: 4.2

What do the screens show for `COc1ccc(N2CCN(c3oc(-c4ccccc4OC)nc3C#N)CC2)cc1`?
IDE cell activ: 2.4; IDE cell inh: 0.6; PREPL inhibitor: 51.7*

What do the screens show for `CC(C)(O)C#Cc1ccccc1C(=O)NC(CC(N)=O)C(=O)O` (configuration not stated)?
IDE cell activ: 17.6*; ASAP1 GAP inh: -3.6; IDE cell inh: -3.0; PREPL inhibitor: -3.7; ARFGAP1 inh: 5.8

Results for CCCOc1ncnc2c1[nH]c1ccc(C)cc12 ?
IDE cell inh: 37.1*; PREPL inhibitor: 0.9

How did COc1ccc(NC(=O)c2cc3n(n2)C(C(F)(F)F)CC(c2ccc4c(c2)OCO4)N3)cc1OC (configuration not stated) do in these assays?
IDE cell activ: -2.8; IDE cell inh: -0.7; PREPL inhibitor: 46.2*

Results for C[C@@H]1ON(C)[C@H]2C[C@H]3c4cc(-c5cc6ccccc6o5)ccc4CCN3C[C@@H]12 ?
ASAP1 GAP inh: 6.0; ARFGAP1 inh: 5.7

Results for O=C(COc1ccc2c3c(c(=O)oc2c1)CCC3)N1CCCC1 ?
IDE cell activ: 6.7; ASAP1 GAP inh: 17.6; IDE cell inh: 0.1; PREPL inhibitor: 0.3; ARFGAP1 inh: 0.7

How did CC(C)=CCCC1(C)C=Cc2c(c(C)cc3c2[nH]c2cc(O)ccc23)O1 (configuration not stated) do in these assays?
IDE cell activ: 24.0*; ASAP1 GAP inh: 9.0; IDE cell inh: -5.6; PREPL inhibitor: 3.9; ARFGAP1 inh: 15.7

How did C#CCOCCOCCOCCNc1nc(N2CCN(C(=O)CCCCCCCCCCNC(=O)[C@H]([C@@H](C)CC)n3cc(CCCCN=C(N)N)nn3)CC2)nc(N2CCN(C(=O)CCCCCCCCCCNC(=O)[C@H]([C@@H](C)CC)n3cc(CCCCN=C(N)N)nn3)CC2)n1 do in these assays?
IDE cell inh: -6.9; PREPL inhibitor: 67.8*

What do the screens show for `CCCC(=O)Nc1cc2c3c(c1)CC(=O)N3CCC2`?
IDE cell activ: -1.5; ASAP1 GAP inh: 8.8; IDE cell inh: 9.9; PREPL inhibitor: 3.2; ARFGAP1 inh: -0.5

What do the screens show for `COc1cc(F)ccc1Oc1cccc2c1S(=O)(=O)N([C@H](C)c1ccccc1)C[C@@H](COCc1ccccc1)O2`?
ASAP1 GAP inh: 0.5; ARFGAP1 inh: -11.6

How did Cc1[nH]c(=O)[nH]c1C(=O)CCCCC(=O)O do in these assays?
IDE cell activ: 38.6*; ASAP1 GAP inh: -3.7; IDE cell inh: -17.4; PREPL inhibitor: -2.2; ARFGAP1 inh: -8.8

Results for CN(C)c1ccc(/C=C/c2cc[n+]([O-])cc2)cc1 ?
IDE cell inh: 22.1*; PREPL inhibitor: 6.8

Results for Cc1ccc2nc(-c3ccncc3)c(Nc3ccccc3)n2c1 ?
IDE cell activ: 0.3; ASAP1 GAP inh: -0.1; IDE cell inh: 1.6; PREPL inhibitor: -8.7; ARFGAP1 inh: -13.2

What do the screens show for `Cc1ccc2c(c1)-c1[nH]c(=S)ncc1CS2`?
IDE cell activ: -12.2; ASAP1 GAP inh: -1.2; IDE cell inh: 18.9*; PREPL inhibitor: 0.1; ARFGAP1 inh: 5.1

Results for O=C1c2cccc3c([N+](=O)[O-])ccc(c23)C(=O)N1c1nccs1 ?
IDE cell activ: -6.0; ASAP1 GAP inh: 2.8; IDE cell inh: 22.9*; PREPL inhibitor: 15.1; ARFGAP1 inh: 6.9

How did CCOc1cc(N2CCC(O)CC2)ccc1Nc1ncc2c(n1)N(C)c1ccccc1C(=O)N2C do in these assays?
ASAP1 GAP inh: 8.5; ARFGAP1 inh: -12.7

Results for CCOC(=O)c1c(C)n(CC)c2ccc(OC(=O)c3ccc([N+](=O)[O-])cc3)cc12 ?
IDE cell activ: 5.2; ASAP1 GAP inh: 0.9; IDE cell inh: 3.2; PREPL inhibitor: 48.5*; ARFGAP1 inh: 4.7

Results for CN1C(=O)NC(c2ccccc2[N+](=O)[O-])C2=C1CC(C)(C)CC2=O (configuration not stated) ?
IDE cell activ: 2.6; ASAP1 GAP inh: 9.5; IDE cell inh: 0.6; PREPL inhibitor: -3.2; ARFGAP1 inh: 5.1

What do the screens show for `C[C@@H]1CN(c2ccc(N3CCNC[C@@H]3C)cc2C#N)C[C@H](C)O1`?
ASAP1 GAP inh: 5.8; ARFGAP1 inh: -8.6

From PubChem
